Laboratory results reported in PMC9907361 (Gastric cancer : official journal of the International …, 2021).
Entries after “also recorded” stand apart in the source; their conditions may differ. One block for each compound: values may come before it.

Assays:
[1] = tested on: cells; conditions: cited from earlier work
[2] = tested on: AGS cells overexpressing WNT1; test: Lactose/mannose treatment of WNT1-overexpressing AGS cells; type: cell-based, human; conditions: 50 mM, 4 h preincubation
Outline: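 AGS cells were transfected with HA-WNT1. Lactose or mannose (50 mM) was added 4 h before cell extraction, and the indicated proteins were then detected in the extracts.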

[3] = tested on: AGS cells; type: cell-based, human
[4] = target: human STAT3 (residues 127–688) (Homo sapiens, UniProt P40763); test: ITC binding of galectin-3 peptides to STAT3; conditions: abstract statement
Outline: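 Human STAT3 residues 127–688 was expressed from pET22b(+) and purified. ITC was run at 25 °C. Wild-type and Y45-phosphorylated galectin-3 peptides (140 μM each) in 20 mM Tris pH 7.5, 300 mM NaCl were injected at 220 s intervals into 7 μM STAT3. Heats of dilution from buffer controls were subtracted, and data were fitted to a single set of binding sites model.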

human STAT3 (residues 127–688), sequence (P40763 127-688): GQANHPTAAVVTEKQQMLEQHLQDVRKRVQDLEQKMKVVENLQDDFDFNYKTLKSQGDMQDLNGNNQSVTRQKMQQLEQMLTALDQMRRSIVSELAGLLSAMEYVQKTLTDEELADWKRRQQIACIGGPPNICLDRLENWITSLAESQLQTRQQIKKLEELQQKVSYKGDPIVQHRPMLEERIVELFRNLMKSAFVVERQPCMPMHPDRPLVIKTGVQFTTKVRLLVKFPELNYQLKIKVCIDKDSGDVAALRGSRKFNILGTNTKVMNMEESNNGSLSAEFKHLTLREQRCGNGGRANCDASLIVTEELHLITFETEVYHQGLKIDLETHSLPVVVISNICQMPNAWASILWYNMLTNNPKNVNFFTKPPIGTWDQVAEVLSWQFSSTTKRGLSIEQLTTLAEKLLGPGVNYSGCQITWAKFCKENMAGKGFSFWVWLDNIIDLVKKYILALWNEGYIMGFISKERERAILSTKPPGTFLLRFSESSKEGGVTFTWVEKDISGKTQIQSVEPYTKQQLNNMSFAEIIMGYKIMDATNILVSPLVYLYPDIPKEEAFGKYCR

Compound: OC[C@H]1O[C@@H](O[C@H]2[C@H](O)[C@@H](O)C(O)O[C@@H]2CO)[C@H](O)[C@@H](O)[C@H]1O (mixture of isomers) [lactose]
cellular uptake of lactose ([1]; stated without reference): too polar to be taken up by the cells | inhibition of STAT3 phosphorylation [2]: did not inhibit | inhibition of β-catenin stability [2]: did not inhibit

Compound: OC[C@H]1O[C@H](Sc2ccc(Cl)c(Cl)c2)[C@H](O)[C@@H](n2cc(-c3cc(F)c(F)c(F)c3)nn2)[C@H]1O [GB1107]
uptake across cell membranes [1]: improved uptake across cell membranes; also recorded: can penetrate into cells

Compound: OC[C@H]1OC(O)[C@@H](O)[C@@H](O)[C@@H]1O (stereo partly drawn) [mannose]
inhibition of STAT3 phosphorylation [2]: did not inhibit | inhibition of β-catenin stability [2]: did not inhibit

Compound: IL-6: IL-6 cytokine
STAT3 phosphorylation on IL-6 treatment ([3]; AGS cells, IL-6 alone): induced STAT3 phosphorylation

direct binding to the STAT3 SH2 domain [4]: directly bound to the STAT3 SH2 domain
Compound: YPGQ [peptide of galectin-3 (Y45-Q48)]
enhancement of STAT3 phosphorylation ([3]; abstract statement): enhanced its phosphorylation
